According to ChEMBL document CHEMBL2375208, “Structural, kinetic, and pharmacodynamic mechanisms of D-amino acid oxidase inhibition by small molecules” (J Med Chem, 2013):
Each block holds one compound with its values, some of them ahead of it. Activity calls are given as the source filed them. No cut-off for these calls is given here.

Experiments:
[1] = target: T1, D-amino-acid oxidase (Homo sapiens, UniProt P14920); experiment: Binding affinity to human recombinant DAAO at 492 nm spectral modification by spectrophotometric analysis in presence of FAD
Summary of the method: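 Purified human recombinant DAAO, E. coli-expressed and purified on a nickel column then size exclusion, was titrated in the oxidized (holoenzyme) state with rising inhibitor concentrations up to saturation, without substrate turnover. Ligand-induced changes in the FAD visible absorption spectrum were followed. Kd with SE came from nonlinear regression of saturation curves of absorbance change against inhibitor concentration.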

[2] = target: T1, D-amino-acid oxidase; experiment: Competitive inhibition of human recombinant DAAO after 1 hr by coupled enzyme assay in presence of D-serine
[3] = target: T1, D-amino-acid oxidase; experiment: Competitive inhibition of human recombinant DAAO by Michaelis-Menten plot analysis in presence of D-serine
[4] = target: T1, D-amino-acid oxidase; experiment: Binding affinity to human recombinant DAAO at 440 nm spectral modification by spectrophotometric analysis in presence of FAD
Summary of the method: (§1)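 Purified human recombinant DAAO holoenzyme (His-tagged construct expressed in E. coli, purified by nickel column and size exclusion) was titrated in its oxidized state with increasing inhibitor concentrations, without substrate turnover. Ligand-induced changes in the FAD visible absorption spectrum were read at the stated wavelength. Kd and SE came from nonlinear regression of absorbance-change saturation curves. Changes above 500 nm indicate a charge-transfer complex.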

[5] = target: T1, D-amino-acid oxidase; experiment: Binding affinity to human recombinant DAAO by stopped flow spectrophotometric analysis in presence of FAD
[6] = target: T1, D-amino-acid oxidase; experiment: Binding affinity to human recombinant DAAO at 600 nm spectral modification by spectrophotometric analysis in presence of FAD; summary of the method: as §1
[7] = target: T1, D-amino-acid oxidase; experiment: Binding affinity to human recombinant DAAO at 490 nm spectral modification by spectrophotometric analysis in presence of FAD
[8] = system: Rattus norvegicus; experiment: Metabolic stability in Sprague-Dawley rat at 3 to 10 mg/kg, po/10 mg/kg, ip by LC/MS/MS analysis; assay type: ADME, organism-based; parameters: dose 3-10 mg/kg, route intraperitoneal; conditions: in vivo
[9] = species: Mus musculus; conditions: C57BL/6, Cerebellum, 12 mg/kg
[10] = target: T1, D-amino-acid oxidase; experiment: Binding affinity to human recombinant DAAO at 520 nm spectral modification by spectrophotometric analysis in presence of FAD
[11] = system: Rattus norvegicus; experiment: Inhibition of DAAO in ip dosed Sprague-Dawley rat assessed as cerebellum concentration of compound required for 50% accumulation of D-serine after 6 hrs by LC/MS/MS analysis; assay type: functional, organism-based
Summary of the method: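 Rats received different ip doses. Cerebellum D-serine and inhibitor concentrations were measured 6 h later. EC50 was the inhibitor concentration at half-maximal D-serine increase, from a sigmoidal dose–response fit.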

[12] = Drug uptake in C57BL/6 mouse cerebellum at 12 mg/kg, ip after 2 hrs by LC/MS/MS analysis; assay type: ADME, organism-based; parameters: dose 12 mg/kg, route intraperitoneal; conditions: read-out: Drug uptake
Summary of the method: (§2)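 Male C57BL/6 mice (20–30 g) were dosed ip in 50 mM phosphate buffer at 5 mL/kg, with controls given vehicle only. Regimens were 12 mg/kg once or repeated at 2, 4 and 6 h, 30 mg/kg, or 125 mg/kg. Mice were killed at set times. Cerebellar inhibitor and D-serine were measured in the same samples, D-serine by chiral LC/MS/MS. Initial rate was the slope over 0–2 h.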

[13] = Drug uptake in C57BL/6 mouse cerebellum at 12 mg/kg, ip administered every 2 hrs by LC/MS/MS analysis; assay type: ADME, organism-based; parameters: dose 12 mg/kg, route intraperitoneal; conditions: read-out: Drug uptake; summary of the method: as §2
[14] = target: T1, D-amino-acid oxidase; experiment: Inhibition of DAAO (unknown origin)
[15] = target: T1, D-amino-acid oxidase; experiment: Binding affinity to human recombinant DAAO at 443 nm spectral modification by spectrophotometric analysis in presence of FAD; summary of the method: as §1
[16] = target: T1, D-amino-acid oxidase; experiment: Binding affinity to human recombinant DAAO at 496 nm spectral modification by spectrophotometric analysis in presence of FAD; summary of the method: as §1
[17] = target: T2, D-amino-acid oxidase (Sus scrofa, UniProt P00371); experiment: Binding affinity to pig kidney DAAO using D-alanine as substrate
[18] = Drug uptake in C57BL/6 mouse cerebellum at 30 mg/kg, ip after 6 hrs by LC/MS/MS analysis; assay type: ADME, organism-based; parameters: dose 30 mg/kg, route intraperitoneal; conditions: read-out: Drug uptake; summary of the method: as §2
[19] = target: T2, D-amino-acid oxidase; experiment: Competitive inhibition of pig kidney DAAO in presence of D-alanine
[20] = target: T1, D-amino-acid oxidase
[21] = target: T1, D-amino-acid oxidase; experiment: Binding affinity to human recombinant DAAO at 395 nm spectral modification by spectrophotometric analysis in presence of FAD
Summary of the method: (§3)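 Oxidized holoenzyme of purified human recombinant DAAO, titrated with increasing inhibitor in the absence of substrate. Ligand-induced changes in the FAD visible absorption spectrum were read at fixed wavelengths. Kd and SE came from nonlinear regression of saturation of the absorbance change.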

[22] = Drug uptake in C57BL/6 mouse cerebellum at 125 mg/kg, ip after 3 hrs by LC/MS/MS analysis; assay type: ADME, organism-based; parameters: dose 125 mg/kg, route intraperitoneal; conditions: read-out: Drug uptake; summary of the method: as §2
[23] = system: Mus musculus; experiment: Inhibition of DAAO in C57BL/6 mouse assessed as increase in rate of D-serine accumulation in cerebellum at 125 mg/kg, ip by LC/MS/MS analysis; assay type: functional, organism-based; parameters: dose 125 mg/kg; summary of the method: as §2
[24] = target: T1, D-amino-acid oxidase; experiment: Binding affinity to human recombinant DAAO at 444 nm spectral modification by spectrophotometric analysis in presence of FAD; summary of the method: as §3
[25] = target: T1, D-amino-acid oxidase; experiment: Binding affinity to human recombinant DAAO at 362 nm spectral modification by spectrophotometric analysis in presence of FAD; summary of the method: as §3
[26] = target: T1, D-amino-acid oxidase; experiment: Binding affinity to human recombinant DAAO at 498 nm spectral modification by spectrophotometric analysis in presence of FAD; summary of the method: as §3

T1 sequence (P14920 whole entry): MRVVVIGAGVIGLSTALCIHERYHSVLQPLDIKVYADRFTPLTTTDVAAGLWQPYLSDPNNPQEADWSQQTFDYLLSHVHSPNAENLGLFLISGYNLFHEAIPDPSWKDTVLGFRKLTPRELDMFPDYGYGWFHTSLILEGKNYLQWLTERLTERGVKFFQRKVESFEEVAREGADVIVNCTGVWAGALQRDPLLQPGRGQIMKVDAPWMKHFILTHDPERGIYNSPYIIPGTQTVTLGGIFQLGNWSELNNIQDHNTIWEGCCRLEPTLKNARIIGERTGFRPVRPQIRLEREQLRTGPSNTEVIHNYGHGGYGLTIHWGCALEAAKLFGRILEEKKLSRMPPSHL
T2 sequence (P00371 whole entry): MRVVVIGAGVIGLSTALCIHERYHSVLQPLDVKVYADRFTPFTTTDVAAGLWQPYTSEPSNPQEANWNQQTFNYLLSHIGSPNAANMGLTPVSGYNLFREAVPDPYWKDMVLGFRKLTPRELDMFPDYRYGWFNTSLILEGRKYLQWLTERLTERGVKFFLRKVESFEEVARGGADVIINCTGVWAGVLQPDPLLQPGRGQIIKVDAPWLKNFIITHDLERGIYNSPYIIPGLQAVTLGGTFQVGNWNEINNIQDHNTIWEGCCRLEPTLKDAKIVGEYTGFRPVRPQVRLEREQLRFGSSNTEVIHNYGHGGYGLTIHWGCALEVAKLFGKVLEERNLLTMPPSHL

- Kd [1]: 3.7 µM
- IC50 [2]: 0.219 µM
- Ki [3]: 0.19 µM
- Kd [4]: 4.8 µM
- Kd [5]: 6 µM
- Kd [6]: 3.2 µM
SMILES: O=C(O)c1cc2occ(CCc3ccccc3)c2[nH]1

SMILES: O=C(O)c1cc2sccc2[nH]1
- Kd [7]: 0.13 µM
- IC50 [2]: 0.00537 µM
- Stability [8]: Unstable
- inhibition [9]: Active
- Ki [3]: 0.0035 µM
- Kd [10]: 2.5 µM
- EC50 [11]: 0.5 µM
- concentration at 2 h [12]: < 1 µM
- Kd [5]: 7 µM
- concentration at 2 h [13]: > 1 µM
- IC50 [14]: 0.00537 µM

- Kd [15]: 4 µM
- IC50 [2]: 0.0347 µM
- Ki [3]: 0.013 µM
- Kd [16]: 5.6 µM
- Kd [5]: 6.3 µM
SMILES: O=c1oc2ccccc2cc1O [3-HYDROXYCOUMARIN]

- Kd [17]: 26 µM
SMILES: O=C(O)c1ccc[nH]1

- concentration at 6 h [18]: > 1 µM
SMILES: O=C(O)c1cc(CCc2ccc(Cl)cc2)c[nH]1

- Ki [19]: 3.4 µM
SMILES: O=C(O)c1cc2ccccc2[nH]1 [INDOLE-2-CARBOXYLIC ACID]

SMILES: O=C(O)c1ccccc1 [BENZOIC ACID]
- Kd [1]: 2.2 µM
- IC50 [2]: 2.09 µM
- Ki [3]: 2 µM
- Kd [20]: 9 µM
- Kd [5]: 2.3 µM

- IC50 [2]: 0.00309 µM
- Ki [3]: 0.0017 µM
- Kd [21]: 4 µM
- concentration at 3 h [22]: < 1 µM
- EC50 [11]: 1.5 µM
- Kd [24]: 4.2 µM
- Kd [25]: 3.6 µM
- Kd [5]: 1.9 µM
- Kd [26]: 4.2 µM
SMILES: Oc1noc2cc(Cl)c(Cl)cc12
- inhibition [23]: Active
